Experimental data collected from several papers.
Target: Calcium/calmodulin-dependent protein kinase type 1 (CAMK1, Homo sapiens, UniProt Q14012)

Compound	assay	setting	quantity	result
CS(=O)(=O)c1cc(C2(NC(=O)c3cncc4c3cnn4-c3ccc(F)cc3)CC2)ccn1	cell-free assay, competition with immobilised ligand	1 µM	remaining binding	65%
COc1cc(Cl)c(C(=O)N[C@@H](CN[C@H]2CC[C@@H](N)CC2)Cc2ccc(C#N)cc2)cc1-c1ccc(CN[C@H](C)c2ccc(C)cc2)o1	enzyme activity, inhibitor	1 µM	remaining activity	108%
c1ccc(CNc2nc(N3CCOc4ccccc43)nc3c2CCCC3)cc1	target engagement in cells, inhibitor, chemoproteomics	20 mM	inhibition	1.2%
Oc1cccc(-c2nc(N3CCOCC3)c3oc4ncccc4c3n2)c1	enzyme activity, inhibitor	10 µM	remaining activity	99%
NS(=O)(=O)c1cc(NC(=O)Cc2ccccc2)ccc1Oc1cccc(Cl)c1	cell-free assay, competition with immobilised ligand	1 µM	remaining binding	90%
CCCOc1ccc(OC)c(F)c1C(=O)c1ccc(C(=O)N[C@@H]2CNC[C@H]2NC(=O)c2ccc3[nH]ncc3c2)cc1	enzyme activity, inhibitor	10 µM	remaining activity	34%
Cc1ccc(Nc2nccc(N(C)c3ccc4c(C)n(C)nc4c3)n2)cc1S(N)(=O)=O	enzyme activity, inhibitor	10 µM	inhibition	52%
CC(C)c1ccc(NC(=O)c2cccs2)c(-c2nc3ccccc3[nH]c2=O)c1	enzyme activity, inhibitor	1 µM	activity vs control	104%
CCN(CC)c1ccc(C2=NNC(=O)CC2C)cc1[N+](=O)[O-] (stereo not drawn)	enzyme activity, inhibitor	10 µM	remaining activity	89%
CCCCNc1ncc2c(-c3ccc(F)cc3)nn(C[C@H]3CC[C@H](N)CC3)c2n1	target engagement in cells, inhibitor, chemoproteomics	20 mM	inhibition	2.2%
O=C(Nc1cccnn1)N1CC(C/C=C/c2cncc(Oc3ccc(C(F)(F)F)cn3)n2)C1	cell-free assay, competition with immobilised ligand	1 µM	remaining binding	100%
N#CCCc1ccc2c(c1)-c1[nH]c3ccc([N+](=O)[O-])cc3c1CC(=O)N2	cell-free assay	0.5 µM	remaining signal	96%
CCCS(=O)(=O)Nc1ccc(F)c(C(=O)c2c[nH]c3ncc(-c4ccc(Cl)cc4)cc23)c1F	enzyme activity, inhibitor	1 µM	inhibition	< 10%
COc1cc(-c2cn(C3CCc4c(F)cccc4N(CC(F)(F)F)C3=O)nn2)ccc1-n1cnc(C)c1 (stereo not drawn)	cell-free assay, competition with immobilised ligand	1 µM	remaining binding	100%
O=C(Nc1cnn(-c2csc(C(=O)NC3COC3)c2)c1)Nc1ccccc1Cl	enzyme activity, inhibitor	5 µM	remaining activity	87.1%
Cc1cc(NC(=O)c2cccc3cc(-c4cccc5[nH]nc(N)c45)ccc23)ccc1F	enzyme activity, inhibitor	0.1 µM	activity vs control	116%
Oc1cccc(-c2nc(N3CCOCC3)c3oc4ncccc4c3n2)c1	cell-free assay	0.5 µM	remaining signal	101%
Cc1ccc(NC(=O)c2ccc(C)c(C(F)(F)F)c2)cc1C#Cc1nn(C2CCC(O)CC2)c2ncnc(N)c12 (stereo not drawn)	cell-free assay	10 µM	remaining signal	62%
COc1cc(/C=C/C(=O)CC(=O)/C=C/c2ccc(O)c(OC)c2)ccc1O	enzyme activity, inhibitor	1 µM	activity vs control	86%
Cc1cnc(NC2CCOCC2)nc1-n1cnc(C(=O)NC(CN)c2cc(F)cc(Cl)c2)c1 (stereo not drawn)	enzyme activity, inhibitor, radiometric	1 µM	remaining activity	88%
CN(C)C(=O)Cn1cc(-c2nc([C@@](C)(c3ccc(-c4cnc(N)nc4)cc3)C3CC3)no2)cn1	cell-free assay, competition with immobilised ligand	1 µM	remaining binding	100%
COc1cc(Nc2cnc(C#N)c(O[C@H](C)CN(C)C)n2)ncc1-c1cnn(C)c1	enzyme activity, inhibitor, radiometric	1 µM	remaining activity	92%
Cc1cc(-n2nc(Cc3cc(F)cc(C(F)(F)F)c3)nc2C)ccc1C(N)=O	cell-free assay, competition with immobilised ligand	1 µM	remaining binding	90%
Nc1nc(Nc2ccccc2)sc1C(=O)c1c(F)cccc1F	enzyme activity, inhibitor	10 µM	remaining activity	55%
CNC(=O)c1cc(Oc2ccc(NC(=O)Nc3ccc(Cl)c(C(F)(F)F)c3)cc2)ccn1	enzyme activity, inhibitor	10 µM	inhibition	9%
O=C1Nc2ccc(Cl)cc2C1=Cc1cc(Cl)c(O)c(Cl)c1	cell-free assay	0.5 µM	remaining signal	94.9%
Cc1nc(N2CC[C@@H](O)C2)ncc1-c1cc(C(F)(F)F)cc2[nH]ncc12	cell-free assay, competition with immobilised ligand	1 µM	remaining binding	100%
COc1cc(-c2cc(-c3ccc(N4CCNCC4)cc3)cnc2C)cc(OC)c1OC	enzyme activity, inhibitor	0.1 µM	inhibition	1%
CC(=O)N1CCC(c2ccc(C(=O)NC3=NCCN3)cc2C(F)(F)F)CC1	cell-free assay, competition with immobilised ligand	1 µM	remaining binding	100%
CCN(CC)CCNC(=O)c1c(C)[nH]c(/C=C2\C(=O)Nc3ccc(F)cc32)c1C	enzyme activity, inhibitor	0.3 µM	inhibition	21%
